High-throughput results as filed in PubChem.
Arr AP2 block – human beta-arrestin and AP2 interaction inhibition. FITC-arrestin peptide / GST-AP2 beads, flow cytometry; AP2 beta2 appendage carries R879A mutation. inhibition, % at 10 µM. 340,000 tested, 0.31% active. AID 504490;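 active means inhibition above a set limit, near 3 SD of compounds lacking own fluorescence, cut at about 54% in these data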;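 further: plate controls were DMSO wells for no effect and 5 µM unlabelled arrestin peptide for full effect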
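System: GST-AP2 R879A glutathione beads; medium: PBS, Tween 20 0.05%, BSA 0.1%; reagent: fluorescein-tagged arrestin peptide at 50 nM final; schedule: pre-incubation 12 min, peptide binding 1 h, room temperature; detection: flow cytometry, FL1 (488/535 nm); read-out: inhibition as reduced fluorescein signal on beads, percent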
MBD2 inh – blocks human MBD2 binding to methylated DNA. 370,000 tested, 0.31% active. Q9UBB5. inhibition, % at 4.4 µM. TR-FRET, MBD2 binding to methylated oligonucleotide; in the data active means inhibition above about 13%
Target sequence (Q9UBB5 whole entry, looked up): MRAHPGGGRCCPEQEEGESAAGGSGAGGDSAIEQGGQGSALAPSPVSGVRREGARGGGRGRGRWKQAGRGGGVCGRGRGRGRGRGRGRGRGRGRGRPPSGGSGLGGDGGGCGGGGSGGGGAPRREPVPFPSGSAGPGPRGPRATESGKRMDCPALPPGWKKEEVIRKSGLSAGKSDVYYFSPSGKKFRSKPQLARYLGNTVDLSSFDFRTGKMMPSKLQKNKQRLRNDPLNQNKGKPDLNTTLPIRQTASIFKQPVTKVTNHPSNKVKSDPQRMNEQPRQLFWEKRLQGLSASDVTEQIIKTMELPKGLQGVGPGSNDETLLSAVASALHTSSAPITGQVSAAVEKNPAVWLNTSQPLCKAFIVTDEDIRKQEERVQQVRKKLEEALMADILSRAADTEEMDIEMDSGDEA
Rin1 Abl inh – blocks binding of human Rin1 to Abl; P00519+Q13671; 360,000 tested, 0.4% active; AID 588664; TR-FRET Rin1/Abl binding, biochemical; inhibition, % at 7.35 µM; in the data active means inhibition above about 5%, passing the limit was not always enough
ABHD5 PLIN5 PPI – blocks binding of human ABHD5 to perilipin-5. inhibition, % at 4 µM. 360,000 tested, 0.78% active. Q00G26+Q8WTS1. AID 602281. Split G. princeps luciferase complementation, luminescence, 4 h;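 active means inhibition above the mean inhibition across every tested compound plus 3 SD, cut at about 22% in these data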;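 further: 0% = DMSO only wells and the 100% control is not disclosed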
UHRF1 binding – human UHRF1 methylated DNA binding inhibitors; Q96T88; UHRF1 binding to methylated oligo, TR-FRET; inhibition, % at 4.4 µM; 370,000 tested, 0.75% active; AID 687016; in the data active means inhibition above about 21%;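 further: UHRF1 SRA domain binding a hemimethylated CpG hairpin DNA probe; 0% = median of test compound wells and 100% = reference inhibitor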
B2AR ag – agonists of human beta-2 adrenergic receptor inducing internalization; 340,000 tested, 0.43% active; response, % (no concentration beside the values); Am2.2-beta2AR cells, FAP receptor internalization, flow cytometry; AID 504454;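 active means response above a set limit, near 3 SD of response in nonfluorescent compounds, cut at about 42% in these data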
Arr-AP2 CP1 – human beta-arrestin and AP2 interaction inhibition, cherry pick; 1,300 tested, 2% active; inhibition, % at 10 µM; GST-AP2 beads, FITC arrestin peptide binding, flow cytometry; GST-fused beta2-adaptin appendage, R879A mutant; AID 504908; shares compounds with Arr AP2 block;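 active means inhibition above a set limit, roughly 3 SD of non-fluorescent compound noise, cut at about 38% in these data; inactive means inhibition at or below that limit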;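 further: loss of bead fluorescence from 50 nM FITC arrestin peptide bound to appendage; 0% = negative control wells and 100% = excess unlabelled arrestin peptide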
GST GSH counter – counter-screen for beta-arrestin AP2 inhibitors: GST-GSH bead binding; GST-fluorescein binding to GSH beads, fluorescence; inhibition, % at 10 µM; 1,300 tested, 2% active; shares compounds with Arr AP2 block; AID 588338;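 active means inhibition above 50%, about 3 SD of the inhibition seen with non-fluorescent compounds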;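 further: fluorescein maleimide labelled GST captured on 4 micron glutathione beads; higher means more loss of bead fluorescence from quenching or blocked binding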
Numbers without * were called inactive; . = no result shown. A selection: hits, their analogues and other compounds. The true share with any hit is near 2.5%.

SMILES | Arr AP2 block | MBD2 inh | Rin1 Abl inh | ABHD5 PLIN5 PPI | UHRF1 binding | B2AR ag | Arr-AP2 CP1 | GST GSH counter
CC(C)(O)C#Cc1ccc(C(=O)N2CCCC(CNS(=O)(=O)c3cccs3)C2)o1 (centres undefined) | 60.7* | -3.8 | 1.5 | -2.0 | -0.9 | 1.2 | -9.4 | 3.2
Cc1cc(C)n2nc(N)c(N=Nc3cccc(Cl)c3)c2n1 | 98.7* | 2.7 | -1.8 | 5.2 | -4.2 | -6.9 | 10.4 | 62.4*
N=C1/C(=C/c2ccc(OCc3ccccc3)cc2)C(=O)N=C2SC(CC(=O)N3CCOCC3)=NN12 | 2.0 | 7.2 | 2.1 | -4.0 | -0.8 | -3.9 | . | .
COc1ccccc1N(C)S(=O)(=O)c1ccc(Cl)c(C(=O)NCC2(N(C)C)CCCCC2)c1 | -1.9 | 0.2 | 3.7 | -2.7 | -1.0 | 5.5 | 6.1 | 1.8
CCOC(=O)c1sc2nc[nH]c(=O)c2c1C | -61.6 | -3.2 | -3.7 | 6.3 | -4.2 | 6.3 | . | .
CC(C)Cn1c(N)c(C(=O)COC(=O)c2ccc(F)cc2)c(=O)n(C)c1=O | 13.3 | 0.0 | -0.5 | 2.5 | -1.5 | -5.2 | 2.6 | -7.3
Cc1ccn2c(NC(=O)C(C)(C)Oc3ccc(Cl)cc3)c(-c3cccs3)nc2c1 | 60.4* | 0.1 | -2.7 | -1.8 | 1.7 | -0.3 | -6.1 | 3.9
O=S(=O)(Nc1ccc2c(c1)OCCO2)c1c(F)cccc1F | 59.1* | 6.0 | 0.0 | -4.2 | -4.6 | -9.3 | -11.3 | 0.7
CN1CCN(C(=O)c2cccc(-c3ccc4nncn4c3)c2)CC1 | . | -5.8 | -5.2 | -9.2 | -0.2 | . | . | .
COC(=O)c1cccc(NC(=O)CN(c2ccc3c(c2)OCO3)S(C)(=O)=O)c1C | 61.1* | 0.8 | 1.0 | 5.8 | -0.1 | 6.8 | 7.4 | 4.8
COc1ccccc1N1CCN(C(=O)COc2cccc(C)c2C)CC1 | 61.4* | 0.3 | 1.7 | 7.2 | -0.5 | 1.2 | -9.6 | -1.5
CCOC(=O)C1=C(COC(=O)c2nc(Cl)ccc2Cl)NC(=O)NC1C (centres undefined) | 4.9 | 1.6 | 1.6 | 0.3 | 4.8 | 0.7 | . | .
Cc1ccc(OCC(=O)Nc2ccc(S(=O)(=O)N3CCCC3)cc2)cc1 | -7.0 | 1.1 | -0.9 | 1.8 | 8.6 | 1.1 | . | .
CCn1cc(C(=O)N[C@@H](C)C(=O)OC)c(=O)c2cc3c(cc21)OCO3 | 55.0* | 3.2 | 1.9 | 8.2 | -1.6 | 7.0 | -1.5 | -4.7
O=C(NCCc1ccc(F)cc1)c1ccc2c(c1)ncn2C1CCCCC1 | . | -1.2 | . | . | -0.3 | . | . | .
O=C(CCCCCNC(=O)c1ccccc1)N/N=C/c1ccc(O)cc1O | 59.8* | 10.8 | -3.7 | 2.8 | 20.9* | 23.9 | -3.7 | 5.0
NS(=O)(=O)c1ccc(NC(=O)CSc2nc3ccccc3c(=O)n2-c2ccc(Br)cc2)cc1 | . | -4.2 | . | . | -0.6 | . | . | .
COc1ccc(S(=O)(=O)N2CCCC(C(=O)N3CCCC3)C2)cc1OC (centres undefined) | 69.1* | -4.6 | 2.6 | 9.9 | -0.6 | -4.8 | -8.6 | -9.8
CC1(c2nnnn2Cc2ccccc2)CCC(=O)N1CCc1c[nH]c2ccccc12 (centres undefined) | . | 1.8 | . | 9.1 | 2.6 | . | . | .
Cc1cc(C)cc(NC(=O)c2cccc3c2C(=O)N(C2CCCCC2)C3)c1 | 61.9* | . | -2.9 | -9.6 | . | 9.6 | 4.3 | 8.2
COc1ccc(CCC(=O)N2CCN(S(=O)(=O)c3cccc(Cl)c3)CC2)cc1 | 56.1* | 5.6 | -0.8 | 7.0 | -0.1 | -1.7 | -7.6 | 0.2
COC(=O)C1CN(Cc2cn(Cc3ccc(OC)cc3)nn2)CCS(=O)(=O)N1Cc1ccc(Cl)cc1 (centres undefined) | . | -4.2 | . | . | -0.4 | . | . | .
COc1cc(Cl)c(C)cc1NC(=O)c1ccc(S(C)(=O)=O)cc1 | 55.2* | 7.1 | -1.8 | 2.3 | 23.8* | 8.8 | -5.2 | -10.4
CC1CCCCC1N(C(=O)c1cc(C2CC2)on1)C1CCCCCC1 (centres undefined) | . | 1.6 | . | . | 1.1 | . | . | .
COCCCNc1nc2ccccc2nc1NS(=O)(=O)c1ccc(C)c(C)c1 | 7.0 | -5.5 | -4.7 | 5.2 | -0.1 | -22.1 | . | .
SMILES | Arr AP2 block | MBD2 inh | Rin1 Abl inh | ABHD5 PLIN5 PPI | UHRF1 binding | B2AR ag | Arr-AP2 CP1 | GST GSH counter
CCc1ccc(/C=C2/SC(=S)N(CCCC(=O)Nc3ccccc3C(=O)O)C2=O)cc1 | 3.5 | 0.0 | 0.5 | -2.7 | -0.3 | 12.2 | . | .
COc1ccc(C(=O)OCC(=O)c2c(N)n(C)c(=O)n(C)c2=O)c(OC)c1OC | 19.6 | 2.8 | 5.2 | 3.9 | 1.0 | -1.3 | -0.2 | -1.9
NC(=O)C1CCN(C2=C(Cl)C(=O)c3ccccc3C2=O)CC1 | 54.2* | -13.3 | -2.0 | -44.1 | -19.4 | 46.2* | 51.3* | -0.2
CCOc1ccc(NC(=O)CN2C(=O)COc3ccccc32)cc1 | -3.4 | 4.1 | -0.3 | -3.1 | -2.3 | 6.5 | . | .
CCCCCCCC(=O)N/N=C/c1ccncc1 | 2.9 | 6.3 | -0.8 | 1.9 | -0.1 | -6.3 | . | .
COc1ccccc1N(C)S(=O)(=O)c1ccc(Cl)c(C(=O)NNC(=O)c2ccccc2O)c1 | -12.2 | -3.5 | -0.8 | -4.1 | -3.5 | -8.2 | . | .
Oc1ccccc1C=Nn1c(-c2ccccc2F)n[nH]c1=S | . | -1.9 | . | . | 2.5 | . | . | .
O=C(Nc1ccc(Cl)cc1Cl)O[C@@H]1CC[C@@]23CCCN2C(=O)CCC[C@H]3C1 | . | 5.9 | . | . | 5.2 | . | . | .
CCCCNC(=O)C[C@H]1C[C@@]2(C(=O)OC)C(=C[C@H](C(C)C)O[C@@H]2C2CC2)N(Cc2ccco2)C1=O | . | -5.2 | . | . | -2.4 | . | . | .
CCOc1ccccc1N1CCN(C(=O)C(F)(F)F)CC1 | 5.7 | . | 4.4 | 5.3 | . | 0.4 | . | .
COc1ccc(S(=O)(=O)NC2CCCCC2)cc1-n1cnnn1 | 56.3* | -4.7 | 4.0 | 2.9 | 2.8 | -3.6 | -5.7 | -8.8
COc1ccccc1NS(=O)(=O)c1cc(NC(=O)c2sc3cc(Cl)ccc3c2Cl)ccc1C | 104.7* | -3.8 | -0.8 | 1.7 | 0.9 | -3.6 | 3.2 | 3.6
CCc1ccc(C(=O)OCC(=O)c2c(N)n(CC(C)C)c(=O)n(C)c2=O)cc1 | -13.1 | 0.4 | -1.5 | 4.6 | -0.9 | 13.3 | -3.0 | -1.6
COc1ccc(Cl)cc1NS(=O)(=O)c1cccc(C(=O)NCC2(N(C)C)CCCCC2)c1 | 39.4 | 0.4 | 3.7 | 9.7 | 1.5 | -2.8 | 4.2 | -2.2
CC(=O)c1cc(-c2cnn(Cc3ccccc3)c2)c(=O)n2c1CCC2 | . | 2.0 | . | . | 0.5 | . | . | .
CC(=O)CC[C@@H]1CC[C@]2(CCCN(S(=O)(=O)C3CCCCC3)C2)O1 | . | 3.8 | . | . | -2.0 | . | . | .
COC(=O)C1CN(Cc2ccc(OC)cc2)CCS(=O)(=O)N1Cc1cn(Cc2ccccc2)nn1 (centres undefined) | . | -5.8 | . | . | 7.2 | . | . | .
